Test results as given in ChEMBL document CHEMBL4673277, “In silico and in vitro screening for potential anticancer candidates targeting GPR120” (Bioorg Med Chem Lett, 2021).
The source made the active and inactive calls. The calls are words filed in the database; no cut-off is given here.

How the values were obtained:
[1] = test system: SW480; experiment: Anticancer activity against human SW480 cells expressing GPR120 assessed as inhibition of cell viability at 100 uM measured after 72 hrs by alamar blue assay relative to control; format: functional
Summary of the method: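 SW480 in RPMI1640 + 10% FBS, 37 °C, 5% CO2; seeded 2500 cells/well, exposed 72 h to 100, 10, 1 μM in 0.5% DMSO medium. Medium then replaced by 6% alamar blue, 3 h, fluorescence ex 560/em 590 nm. Six replicates, mean ± SE; viability set relative to vehicle (0.5% DMSO) control.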

[2] = test system: SW480; experiment: Anticancer activity against human SW480 cells expressing GPR120 assessed as inhibition of cell viability measured after 24 hrs by alamar blue assay; format: functional, cell-based; settings: SW480, 24 h
Summary of the method: (§1)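 SW480 seeded 10,000, 5,000 or 2500 cells/well for 24, 48 or 72 h exposure; 9 serial dilutions 100 to 0.39 μM in 0.5% DMSO medium, not replenished during treatment. Read by 6% alamar blue, 3 h, ex 560/em 590 nm. 50% DMSO defined 0%, 0.5% DMSO 100%; IC50 by non-linear regression. 5 replicates, three experiments.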

[3] = test system: SW480; experiment: Anticancer activity against human SW480 cells expressing GPR120 assessed as inhibition of cell viability measured after 72 hrs by alamar blue assay; format: functional, cell-based; summary of the method: as §1
[4] = test system: SW480; experiment: Anticancer activity against human SW480 cells expressing GPR120 assessed as inhibition of cell viability measured after 48 hrs by alamar blue assay; format: functional, cell-based; settings: SW480, 48 h; summary of the method: as §1
[5] = test system: SW480; experiment: Anticancer activity against human SW480 cells transfected with GPR120 siRNA assessed as inhibition of cell viability 5 uM measured after 24 hrs by alamar blue assay; format: functional, cell-based
Summary of the method: (§2)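 SW480 seeded overnight, transfected with 50 nM human GPR120 27mer siRNA duplex or universal scrambled siRNA duplex (siTran 2.0). Harvested 24 h post-transfection, then exposed to 5 μM, 24 h. Viability read by alamar blue (6%, 3 h, ex 560/em 590 nm). Five replicates, mean ± SE; two-way ANOVA with Tukey test.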

[6] = test system: SW480; experiment: Anticancer activity against human SW480 cells transfected with scrambled siRNA assessed as inhibition of cell viability 5 uM measured after 24 hrs by alamar blue assay; format: functional, cell-based; summary of the method: as §2

| Structure (SMILES) | IC50 [2] [µM] | IC50 [4] [µM] | inhibition at 100 µM [1] [%] | Activity [3] | Activity [5] | Activity [6] |
| --- | --- | --- | --- | --- | --- | --- |
| Cc1ccc(-n2c(SCC(=O)c3ccc(Br)cc3)nc3c(c2=O)C2(CCCC2)Cc2ccccc2-3)cc1 | 25.5 |  |  |  |  |  |
| O=C1c2cc(S(=O)(=O)Nc3cccc4ccccc34)ccc2-c2ccc(S(=O)(=O)Nc3cccc4ccccc34)cc21 | 26.6 | 50 | > 90 | Active |  |  |
| O=C(CSc1nc2c(c(=O)n1CCc1ccccc1)C1(CCCC1)Cc1ccccc1-2)c1ccc(Cl)cc1 | 68.9 |  |  |  |  |  |
| O=C(CSc1nc2c(c(=O)n1C1CCCC1)C1(CCCC1)Cc1ccccc1-2)c1ccc(Cl)cc1 | 24.3 |  |  |  |  |  |

These reach a lower IC50 [2]. Values come first.

| IC50 [2] [µM] | IC50 [4] [µM] | Structure (SMILES) | inhibition at 100 µM [1] [%] | Activity [3] | Activity [5] | Activity [6] |
| --- | --- | --- | --- | --- | --- | --- |
| 23.2 | 50 | Cc1ccc(-n2c(SCC(=O)c3ccccc3)nc3c(c2=O)C2(CCCC2)Cc2ccccc2-3)cc1 | > 90 | Active |  |  |
| 22.9 |  | Cn1c(SCC(=O)c2ccc(Cl)cc2)nc2c(c1=O)C1(CCCC1)Cc1ccccc1-2 |  |  |  |  |
| 6.79 |  | COc1ccc(-n2c(SCC(=O)c3ccc(Cl)cc3)nc3c(c2=O)C2(CCCC2)Cc2ccccc2-3)cc1 |  |  | Active | Active |
| 5.89 |  | O=C(CSc1nc2c(c(=O)n1-c1ccccc1)C1(CCCC1)Cc1ccccc1-2)c1ccc(Cl)cc1 |  |  | inactive | Active |
